Measured values pooled from the literature.
pIC50: −log10 of the molar value. In brackets after ≈: the same amount, converted by molar mass.

CCCCCCCCCCCCCCCCOP(=O)([O-])OCC[N+](C)(C)C  pIC50 (Leishmania donovani; parasite growth; THP-1; 72 h, intracellular, amastigote): 5.42
Oc1cc2c(cc1O)C(Cc1ccccc1)NCC2 (centres unmarked)  pIC50 (ABTS scavenging; 10 min, dark): 5.09
NC(=O)C1CCCN1C(=O)Nc1ccccc1/N=c1\cc(-c2ccc3c(c2)OCCO3)oc2cc(F)ccc12 (centres unmarked)  inhibition (A549; cell growth or viability, CCK-8; 1 µM): -1.31%
CCOc1ccc(Nc2c3c(nc4ccccc24)CCC3)cc1  pIC50 (Leishmania donovani; parasite growth; THP-1; 72 h, intracellular, amastigote): 6.11
Oc1cc2c(cc1O)C(CCc1ccccc1)NCC2 (centres unmarked)  pIC50 (ABTS scavenging; 10 min, dark): 5.09
c1ccc(Oc2ccc(Nc3c4c(nc5ccccc35)CCC4)cc2)cc1  pIC50 (Leishmania donovani; parasite growth; THP-1; intracellular, amastigote): 6.24
c1ccc(-c2ccc3c(c2)NC(C2Nc4cc(-c5ccccc5)ccc4O2)O3)cc1 (centres unmarked)  pIC50 (Leishmania donovani; parasite growth, resazurin; 72 h, promastigote): 5.04
Oc1ccc(C2NCCc3cc(O)c(O)cc32)cc1O (centres unmarked)  pIC50 (ABTS scavenging; 10 min, dark): 5.31
O=C(O)CCC(=O)OCCN(Cc1ccc(Oc2ccc([N+](=O)[O-])cc2)cc1)C(=O)C(Cl)Cl  pIC50 (Leishmania donovani; parasite growth, resazurin; 72 h, promastigote): 5.57
O=C1O[C@H]([C@@H](O)CO)C(O)=C1O  IC50 (ABTS scavenging; 20 min): 54.5 µg/mL
COc1cc(C2NCCc3cc(O)c(O)cc32)ccc1O (centres unmarked)  pIC50 (ABTS scavenging; 10 min, dark): 4.86
CN1CCN(S(=O)(=O)c2ccc(-c3ccc4nncc(Nc5ncc(Cl)cn5)c4c3)cc2)CC1  EC50 (Leishmania donovani; parasite growth; intracellular, amastigote): 0.035 µg/mL (≈ 0.0706 µM)
NCCC(=O)Nc1ccccc1/N=c1\cc(-c2ccc3c(c2)OCCO3)oc2cc(F)ccc12  inhibition (A549; cell growth or viability, CCK-8; 1 µM): -8.9%
CCCCCCCCCCCCCCCCCCOc1cccc(CC(=O)OCC[N+](C)(C)C)c1  inhibition (NCI-H522; cell growth or viability, SRB; 10 µM): 13.3%
C[C@@H]1[C@H](O)[C@@H](C)/C=C/C=C/C=C/C=C/C=C/C=C/C=C/[C@H](O[C@@H]2O[C@H](C)[C@@H](O)[C@H](N)[C@@H]2O)C[C@@H]2O[C@](O)(C[C@@H](O)C[C@@H](O)[C@H](O)CC[C@@H](O)C[C@@H](O)CC(=O)O[C@H]1C)C[C@H](O)[C@H]2C(=O)O  pIC50 (Leishmania donovani; parasite growth; THP-1; 72 h, intracellular, amastigote): 6.22
CCCCCCCCC1NCCc2cc(O)c(O)cc21 (centres unmarked)  pIC50 (ABTS scavenging; 10 min, dark): 4.32
CCCCCCCCCCCCCCCCCCOc1cccc(CC(=O)OCCC[N+](C)(C)C)c1  inhibition (NCI-H522; cell growth or viability, SRB; 10 µM): 21.8%
